{"source": "PubChem BioAssay AID504383", "about": "(The Scripps Research Institute Molecular Screening Center, 2011)", "note": "The whole screen tested about 2,500 compounds, of which about 1,200 (48%) were called active.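 Rule for the calls: active = mean activation above the low control average plus 3 SD, as set in the primary screen (cut at about 12% in these data); inactive = the rest.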 So high a share suggests a set chosen from earlier hits. The list shows a part of the results."}
{"biological_target": "Troponin I, cardiac muscle (Homo sapiens) + Troponin T, cardiac muscle (Homo sapiens) + Troponin C, slow skeletal and cardiac muscles (Homo sapiens) (UniProt P19429+P45379+P63316)", "experiment": "calcium sensitizers of cardiac thin filaments – biochemical, IANBD-TnC fluorescence, triplicate, confirmation (AID 504383);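 note: 0% = DMSO at 0.472 mM calcium and 100% = DMSO at 2.9 mM calcium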", "conditions": "IANBD-labeled cardiac RTF, Ca2+ sensitivity fluorescence; at 7.2 µM; hits give high values; scaled from EC20 to saturating calcium; tested at EC20 calcium, 0.472 mM", "in_short": "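Assay system: labelled regulated thin filaments / Timing: 15 min at 25 °C / Detection: fluorescence intensity of labelled filaments / Measure: fluorescence gain scaled between EC20 and EC100 calcium controls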"}
{"smiles": "O=C(c1ccc([N+](=O)[O-])cc1[N+](=O)[O-])n1cnc2ccccc21", "activation": "-1.33% (inactive)"}
{"smiles": "Cc1cc(C)nc(SCCCNCc2ccc(Br)cc2)n1", "activation": "9.74% (inactive)"}
{"smiles": "Cc1ccc2oc3c(SCc4nc5ccccc5[nH]4)nc(C)nc3c2c1", "activation": "21.2% (active)"}
{"smiles": "COc1cc(Cl)c(S(=O)(=O)NCc2ccccn2)cc1Cl", "activation": "7.75% (inactive)"}
{"smiles": "O=C(CCSc1nnc(-c2ccco2)o1)Nc1ccccc1", "activation": "69% (active)"}
{"smiles": "COc1ccc(OC)c(/C=C2\\N=C(c3ccccc3)OC2=O)c1", "activation": "33.8% (active)"}
{"smiles": "CCCN1C(=O)c2ccccc2NC1c1ccc(O)c(OCC)c1", "note": "(stereo not given)", "activation": "14.5% (active)"}
{"smiles": "N#CC1=C(N)Oc2ccc3ccc(O)cc3c2C1c1ccsc1", "note": "(stereo not given)", "activation": "31.6% (active)"}
{"smiles": "CCOC(=O)c1cnc(SC)nc1Oc1cccc(NS(=O)(=O)c2ccc(Cl)cc2)c1", "activation": "14.8% (active)"}
{"smiles": "COc1ccc(/C=c2\\s/c(=C/C(=O)c3ccc(C)cc3)[nH]c2=O)cc1OC", "activation": "1.66% (inactive)"}
{"smiles": "O=[n+]1c2c(n([O-])c3ccccc31)CCC2", "activation": "29.4% (active)"}
{"smiles": "C(=N\\Nc1nnnn1-c1ccccc1)/c1ccncc1", "activation": "6.05% (inactive)"}
{"smiles": "CCOC(=O)/C(=C\\c1ccc(N2CCC(c3ccccc3)=N2)cc1)C(C)=O", "activation": "8.5% (inactive)"}
{"smiles": "O=C(COC(=O)c1cc(-c2cccc3ccccc23)nc2ccccc12)NC1CCS(=O)(=O)C1", "note": "(stereo not given)", "activation": "13.5% (active)"}
{"smiles": "CN1CCc2c(sc3c2C(=O)NC(c2ccco2)N3)C1", "note": "(stereo not given)", "activation": "1.53% (inactive)"}
{"smiles": "CS(=O)(=O)N(CC(=O)N/N=C/c1ccco1)c1ccccc1Br", "activation": "116% (active)"}
{"smiles": "NC(=O)c1c(N)sc2c1CCCCC2", "activation": "7.59% (inactive)"}
{"smiles": "Cc1cccc(/C=N/NC(=O)C(C)Nc2cccc3ccccc23)n1", "note": "(stereo not given)", "activation": "46.1% (active)"}
{"smiles": "Cc1ccccc1N(CC(N)=O)S(C)(=O)=O", "activation": "4.33% (inactive)"}
{"smiles": "CSC1=NSC2=NC(=O)/C(=C/c3coc4ccccc4c3=O)C(=N)N12", "activation": "3.64% (inactive)"}
{"smiles": "CCn1c(O)c(/C=N/N=C/c2ccc(OC)cc2)c2cc(C3=NNC(=O)CC3)ccc21", "activation": "20.9% (active)"}
{"smiles": "O=C1C2C3C=CC(C4CC34)C2C(=O)N1/N=C/c1ccc(-c2ccc(F)cc2[N+](=O)[O-])o1", "note": "(stereo not given)", "activation": "23.2% (active)"}
{"smiles": "COC(=O)c1cc(N2CCN(C)CC2)nc2ccccc12", "activation": "9.59% (inactive)"}
{"smiles": "CCCC1OC23CCCCC2C(C#N)(C#N)C1(C#N)C(=N)O3", "note": "(stereo not given)", "activation": "179% (active)"}
{"smiles": "COCCN(CCOC)Cc1c(O)ccc2c1O/C(=C\\c1ccc(C)o1)C2=O", "activation": "3.93% (inactive)"}
{"smiles": "CN(C)c1ccc(/C=C(/C(=O)c2ccc(Cl)cc2Cl)n2cncn2)cc1", "activation": "4.11% (inactive)"}
{"smiles": "CCN1/C(=C/C=C2/SC(=Nc3cccc4ncccc34)N(C)C2=O)Sc2ccccc21", "activation": "28.3% (active)"}
{"smiles": "CCOC(=O)c1[nH]cnc1C(=O)Nc1ccccn1", "activation": "12.4% (active)"}
{"smiles": "COc1ccccc1N1C(C)=CC(=C(C#N)c2nc3ccccc3s2)C=C1C", "activation": "11.1% (inactive)"}
{"smiles": "CCOc1ccc(C2C(C#N)=C(N)SC(N)=C2C#N)cc1OCC", "activation": "51.3% (active)"}
{"smiles": "CCOC(=O)/C(C#N)=C(C)/C=C1\\Sc2ccccc2N1CC", "activation": "11.9% (active)"}
{"smiles": "Nc1nc(SCc2cccc(Br)c2)n[nH]1", "activation": "9.18% (inactive)"}
{"smiles": "CC(C)(C)c1cc[n+](-c2[nH]c(=O)sc2/C=N/NC([S-])=Nc2ccccc2)cc1", "activation": "5.34% (inactive)"}
{"smiles": "Cn1c(CN2CCCC2)nc2cc(NC(=O)COc3ccc([N+](=O)[O-])cc3)ccc21", "activation": "8.98% (inactive)"}
{"smiles": "Cc1cccc(NC(=O)Cn2cnc3ccc(S(=O)(=O)N4CCC(C)CC4)cc3c2=O)n1", "activation": "8.56% (inactive)"}
{"smiles": "O=C(Cn1cnc2c(cnn2-c2ccccc2)c1=O)Nc1ccc(S(=O)(=O)N2CCOCC2)cc1", "activation": "31% (active)"}
{"smiles": "O=C(c1c[nH]c(C(=O)C(Cl)(Cl)Cl)c1)c1c(F)cccc1F", "activation": "3920% (active)"}
{"smiles": "CCCN(CCC)c1nc2c(C)cccn2c(=O)c1/C=C1/SC(=S)N(Cc2ccco2)C1=O", "activation": "3.6% (inactive)"}
{"smiles": "COC(=O)c1ccc(S(=O)(=O)N2CCC(O)CC2)n1C", "activation": "30.3% (active)"}
{"smiles": "O=C(NC1CCCCC1)c1cccc2c1C(=O)c1ccc(N3CCC(Cc4ccccc4)CC3)cc1S2(=O)=O", "activation": "5.3% (inactive)"}
{"smiles": "COC(=O)N1CCN(S(=O)(=O)c2ccc(F)cc2)CC1", "activation": "8.33% (inactive)"}
{"smiles": "C/C(=N\\Nc1ccc([N+](=O)[O-])cc1[N+](=O)[O-])c1cccnc1", "activation": "17% (active)"}
{"smiles": "CCOC(=O)c1c(-c2ccc(C)cc2)csc1NC(=O)/C(C#N)=C/c1ccc(O)c(OC)c1", "activation": "4.04% (inactive)"}
{"smiles": "O=C1/C(=C/c2ccc(N3CCCC3)cc2)NC(=S)N1C1CC1", "activation": "1.84% (inactive)"}
{"smiles": "CCOC(=O)c1ccc(NC(=O)c2cc3c(C)nn(-c4ccccc4Cl)c3s2)s1", "activation": "16.9% (active)"}
{"smiles": "C/C(=N/NC(=O)c1cc(C)[nH]n1)c1ccco1", "activation": "14.3% (active)"}
{"smiles": "COc1ccc(CN2CCC(=O)N([C@H](CO)c3ccccc3)CC2)cc1", "activation": "21.1% (active)"}
{"smiles": "COc1ccc(NC(=O)C(c2ccc(C)cc2)N(C)C(=O)Cc2cccs2)cc1", "note": "(stereo not given)", "activation": "6.31% (inactive)"}
{"smiles": "COc1ccc(CN2CCN(C(=O)c3ccccc3F)CC2)c(OC)c1OC", "activation": "44.3% (active)"}
{"smiles": "COc1ccc(NC(=O)CNS(=O)(=O)c2cccs2)cc1", "activation": "7.87% (inactive)"}
{"smiles": "CC(OC(=O)c1c2c(nc3ccccc13)/C(=C\\c1ccc3c(c1)OCO3)CCC2)C(=O)Nc1ccc(S(N)(=O)=O)cc1", "note": "(stereo not given)", "activation": "3.14% (inactive)"}
{"smiles": "C=CCN1C=CC(=CC=C(C#N)C#N)C=C1", "activation": "668% (active)"}
{"smiles": "CCOC(=O)c1c(C(C)(C)C)oc2ccc(OCC#N)cc12", "activation": "8.86% (inactive)"}
{"smiles": "COc1ccc(CNC(=O)C(C#N)c2nc3ccccc3nc2N2CCCC2)cc1", "note": "(stereo not given)", "activation": "2.74% (inactive)"}
{"smiles": "CCCCNc1c2c3c(cccc3n(C)c1=O)C(=O)c1ccccc1-2", "activation": "2.63% (inactive)"}
{"smiles": "CC(=O)n1cc(CO)c2ccccc21", "activation": "262% (active)"}
{"smiles": "O=C(NCC1CCCO1)c1cccc2c1C(=O)c1ccc(N3CCC(Cc4ccccc4)CC3)cc1S2(=O)=O", "note": "(stereo not given)", "activation": "4.73% (inactive)"}
{"smiles": "S=C(NCCCN1CCOCC1)Nc1ccc(-c2nc3ccccc3[nH]2)cc1", "activation": "17% (active)"}
{"smiles": "O=C1CCCC(=NNC(=O)c2cc3ccccc3cc2O)C1", "activation": "8.36% (inactive)"}
{"smiles": "Nc1nc(NCCCN2CCOCC2)nc(Nc2cccc(Cl)c2)c1[N+](=O)[O-]", "activation": "5.57% (inactive)"}
{"smiles": "O=C(CNCc1cccs1)Nc1cc(S(=O)(=O)N2CCCC2)ccc1Cl", "activation": "17.9% (active)"}
{"smiles": "CC(=O)N(c1ccccc1)C1SC(=O)N(c2ccccc2)C1=O", "note": "(stereo not given)", "activation": "9.18% (inactive)"}
{"smiles": "CCN1C(=O)/C(=C/C=C2/SCCN2C)SC1=S", "activation": "42.9% (active)"}
{"smiles": "COc1ccc(CNc2nn[nH]n2)cc1OC", "activation": "18.4% (active)"}
{"smiles": "NC(=O)c1c(NC(=O)c2ccccc2)sc2c1CCN(Cc1ccccc1)C2", "activation": "105% (active)"}
{"smiles": "CC(=O)[C@H]1[C@H](C#N)C[C@H]2[C@@H]3CC=C4C[C@@H](O)CC[C@]4(C)[C@H]3CC[C@@]21C", "activation": "45.3% (active)"}
{"smiles": "O=C1CCNc2ccc(-c3ccccc3)cc21", "activation": "7.84% (inactive)"}
{"smiles": "NC(=S)Nc1c(Cl)cccc1Cl", "activation": "1.18% (inactive)"}
{"smiles": "C=CCn1c(C)cc(-c2csc(N)n2)c1C", "activation": "9.08% (inactive)"}
{"smiles": "Cc1noc(C)c1NC(=O)N(C)C[C@H]1Oc2c(NS(=O)(=O)c3cccs3)cccc2C(=O)N([C@H](C)CO)C[C@@H]1C", "activation": "4.83% (inactive)"}
{"smiles": "O=C(CNCc1cccs1)Nc1ccc(S(=O)(=O)N2CCCCC2)cc1", "activation": "66.4% (active)"}
{"smiles": "CC1CC(C)CN(S(=O)(=O)N2CCCC(C(=O)NC3CCCCC3)C2)C1", "note": "(stereo not given)", "activation": "219% (active)"}
{"smiles": "COC(=O)c1c(=O)n(O)c2ccc(OC)cc2[n+]1[O-]", "activation": "16.1% (active)"}
{"smiles": "Cc1cccc(NC(=S)Nc2ccc(N3CCOCC3)cc2)c1C", "activation": "5.72% (inactive)"}
{"smiles": "CCOc1ccc(Nc2nc(N)c([N+](=O)[O-])c(NCc3ccccc3)n2)cc1", "activation": "7.49% (inactive)"}
{"smiles": "CC(C)c1ccc(N2C(=O)/C(=C/N(C)C)SC2=S)cc1", "activation": "57.7% (active)"}
{"smiles": "Cc1c2c(n3c(nc4ccccc43)c1C#N)N(CCN1CCOCC1)CC2", "activation": "10% (inactive)"}
{"smiles": "CC/C(=C/c1sc2ccccc2[n+]1CC)SC", "activation": "2.73% (inactive)"}
{"smiles": "O=C(CSc1nc2ncc(Br)cc2[nH]1)c1cccc([N+](=O)[O-])c1", "activation": "64% (active)"}
{"smiles": "CC(C)n1cc(/C=C/c2cc[n+](C)cc2)c2ccccc21", "activation": "31.7% (active)"}
{"smiles": "COC(=O)C/C(O)=C(/N=Nc1cccc(C(F)(F)F)c1)C(=O)OC", "activation": "9.06% (inactive)"}
{"smiles": "CN(C)c1ccc(NC2=C([N+](=O)[O-])CS(=O)(=O)C2)cc1", "activation": "12.2% (active)"}
{"smiles": "Cc1ccc(/C=C/c2ccc(N(C)C)cc2)[n+](C)c1", "activation": "9.58% (inactive)"}
{"smiles": "CCc1ccc(C(=O)NNC(=O)c2cccc(N3C(=O)CCC3=O)c2)cc1", "activation": "34.6% (active)"}
{"smiles": "Cc1cc(NC(=O)CCC(=O)N(CCC(C)C)C(C(=O)NC2CCCC2)c2cccnc2)no1", "note": "(stereo not given)", "activation": "3.5% (inactive)"}
{"smiles": "CC(=O)N(C)c1ccc(C(O)(C(F)(F)F)C(F)(F)F)cc1", "activation": "30.4% (active)"}
{"smiles": "COc1ccccc1C(=O)Nc1ccc(OC(C)C(=O)N2CCOCC2)cc1", "note": "(stereo not given)", "activation": "2020% (active)"}
{"smiles": "O=C(CN1CCN(c2ccccc2)CC1)Nc1cccc(C(F)(F)F)c1", "activation": "5.41% (inactive)"}
{"smiles": "CC(C)Sc1nc2ccc(Br)cc2[nH]1", "activation": "56.5% (active)"}
{"smiles": "O=S(=O)(/C=C/c1ccccc1)N1CCc2ccccc2C1", "activation": "11.1% (inactive)"}
